# Measured values as given in ChEMBL document CHEMBL1134691, “3-Phenyl-5-acyloxymethyl-2H,5H-furan-2-ones: synthesis and biological activity of a novel group of potential antifungal drugs” (2001).
# Experiments:
# Candida albicans [1] = assay: Inhibition of Candida albicans ATCC 90028 for 48 hours in vitro.; format: functional
# How it was run: (§1)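 NCCLS M27-A broth microdilution in RPMI 1640 with L-glutamine and 0.165 M MOPS, pH 7.0. Isolates kept on Sabouraud dextrose agar. Inoculum 5 × 10^3 cfu/mL final. Compounds were diluted in DMSO (≤2% final) and tested in 2-fold dilutions of 1000–0.24 µmol/L. Incubation at 35 °C, OD540 read at 24 and 48 h. MIC = 80% growth inhibition versus control; assays run twice in duplicate.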
# Lichtheimia corymbifera [2] = assay: In vitro inhibition of Absidia corymbifera 272 growth for 24 hours.; format: functional
# How it was run: (§2)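 Filamentous isolates tested by microdilution per NCCLS M27-A in RPMI 1640 plus L-glutamine, buffered with 0.165 M MOPS to pH 7.0. Final inoculum 5 × 10^3 cfu/mL. Compounds in DMSO (final ≤2%), 2-fold series over 1000–0.24 µmol/L. Plates held at 35 °C and read visually after 24 and 48 h. MIC taken as 80% inhibition of control growth; determined twice in duplicate.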
# Candida parapsilosis [3] = assay: Inhibition of Candida parapsilosis ATCC 22019 growth for 24 hours in vitro.; format: functional; how it was run: as §1
# Candida tropicalis [4] = assay: Inhibition of Candida tropicalis 156 growth for 24 hours in vitro.; format: functional; how it was run: as §1
# Candida albicans [5] = assay: Inhibition of Candida albicans ATCC 90028 for 24 hours in vitro.; format: functional; how it was run: as §1
# Clavispora lusitaniae [6] = assay: Inhibition of Candida lusitaniae 2446/I growth for 24 hours in vitro.; format: functional; how it was run: as §1
# Pichia kudriavzevii [7] = assay: Inhibition of Candida krusei ATCC 6258 growth for 24 hours in vitro.; format: functional; how it was run: as §1
# Lichtheimia corymbifera [8] = assay: In vitro inhibition of Absidia corymbifera 272 growth for 48 hours.; format: functional; how it was run: as §2
# Pichia kudriavzevii [9] = assay: Inhibition of Candida krusei E28 growth for 48 hours in vitro.; format: functional; how it was run: as §1
# Trichosporon beigelii [10] = assay: Inhibition of Trichosporon beigelli 1188 for 24 hours in vitro.; format: functional
# How it was run: (§3)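 Microdilution following NCCLS M27-A. Medium: RPMI 1640 with L-glutamine, 0.165 M MOPS, pH 7.0. Final inoculum 5 × 10^3 cfu/mL. Compounds dissolved in DMSO, final ≤2%, serially halved from 1000 to 0.24 µmol/L. Incubated at 35 °C and read at 24 and 48 h. MIC defined as 80% inhibition of control growth; run twice in duplicate.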
# Candida albicans [11] = assay: Inhibition of Candida albicans ATCC 44859 growth for 48 hours in vitro.; format: functional; how it was run: as §1
# Pichia kudriavzevii [12] = assay: Inhibition of Candida krusei E28 growth for 24 hours in vitro.; format: functional; how it was run: as §1
# [13] = Inhibition of Trichophyton mentagrophytes 445 growth for 120 hours in vitro.; format: functional, Arthroderma benhamiae
# How it was run: (§4)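 Dermatophyte grown in MOPS-buffered (0.165 M, pH 7.0) RPMI 1640 containing L-glutamine, in an M27-A microdilution format. Inoculum 5 × 10^3 cfu/mL final. Compounds from DMSO stocks (≤2% final), 2-fold dilutions 1000–0.24 µmol/L. Incubated at 35 °C, growth judged visually at 72 and 120 h. MIC endpoint is 80% inhibition relative to control; measured twice in duplicate.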
# Candida tropicalis [14] = assay: Inhibition of Candida tropicalis 156 growth for 48 hours in vitro.; format: functional; how it was run: as §1
# Nakaseomyces glabratus [15] = assay: Inhibition of Candida glabrata 20/I growth for 48 hours in vitro.; format: functional; how it was run: as §1
# Nakaseomyces glabratus [16] = assay: Inhibition of Candida glabrata 20/I growth for 24 hours in vitro.; format: functional; how it was run: as §1
# [17] = Inhibition of Trichophyton mentagrophytes 445 growth for 72 hours in vitro.; format: functional, Arthroderma benhamiae; how it was run: as §4
# Aspergillus fumigatus [18] = assay: Inhibition of Aspergillus fumigatus 231 growth for 48 hours in vitro.; format: functional; how it was run: as §2
# Candida albicans [19] = assay: Inhibition of Candida albicans ATCC 44859 growth for 24 hours in vitro.; format: functional; how it was run: as §1
# Trichosporon beigelii [20] = assay: Inhibition of Trichosporon beigelli 1188 for 48 hours in vitro.; format: functional; how it was run: as §3
# Candida parapsilosis [21] = assay: Inhibition of Candida parapsilosis ATCC 22019 growth for 48 hours in vitro.; format: functional; how it was run: as §1
# Clavispora lusitaniae [22] = assay: Inhibition of Candida lusitaniae 2446/I growth for 48 hours in vitro.; format: functional; how it was run: as §1
# Aspergillus fumigatus [23] = assay: Inhibition of Aspergillus fumigatus 231 growth for 24 hours in vitro.; format: functional; how it was run: as §2
# Pichia kudriavzevii [24] = assay: Inhibition of Candida krusei ATCC 6258 growth for 48 hours in vitro.; format: functional; details: Pichia kudriavzevii, ATCC 6258, 48 h; read-out: MIC; how it was run: as §1
# [25] = Candida albicans, ATCC 90028, 48 h, read-out: MIC
# [26] = Lichtheimia corymbifera, 24 h, read-out: MIC
# [27] = Lodderomyces parapsilosis, ATCC 22019, 24 h, read-out: MIC
# [28] = Candida tropicalis, 24 h, read-out: MIC
# [29] = Candida albicans, ATCC 90028, 24 h, read-out: MIC
# [30] = Clavispora lusitaniae, 24 h, read-out: MIC
# [31] = Pichia kudriavzevii, ATCC 6258, 24 h, read-out: MIC
# [32] = Lichtheimia corymbifera, 48 h, read-out: MIC
# [33] = Pichia kudriavzevii, 48 h, read-out: MIC
# [34] = Trichosporon beigelii, 24 h, read-out: MIC
# [35] = Candida albicans, ATCC 44859, 48 h, read-out: MIC
# [36] = Pichia kudriavzevii, 24 h, read-out: MIC
# [37] = Trichophyton benhamiae, 120 h, read-out: MIC
# [38] = Candida tropicalis, 48 h, read-out: MIC
# [39] = Nakaseomyces glabratus, 48 h, read-out: MIC
# [40] = Nakaseomyces glabratus, 24 h, read-out: MIC
# [41] = Trichophyton benhamiae, 72 h, read-out: MIC
# [42] = Aspergillus fumigatus, 48 h, read-out: MIC
# [43] = Candida albicans, ATCC 44859, 24 h, read-out: MIC
# [44] = Trichosporon beigelii, 48 h, read-out: MIC
# [45] = Lodderomyces parapsilosis, ATCC 22019, 48 h, read-out: MIC
# [46] = Clavispora lusitaniae, 48 h, read-out: MIC
# [47] = Aspergillus fumigatus, 24 h, read-out: MIC
structure (smiles),measurement,setting,value
"CC(C)(C)C(=O)OCC1C=C(c2ccc(Cl)c(Cl)c2)C(=O)O1 (single isomer, unassigned; (+))",MIC,Candida albicans [1],2.68 µM
same,MIC,Lichtheimia corymbifera [2],10.73 uM l-1
same,MIC,Candida parapsilosis [3],2.68 uM l-1
same,MIC,Candida tropicalis [4],5.36 uM l-1
same,MIC,Candida albicans [5],1.34 uM l-1
same,MIC,Clavispora lusitaniae [6],1.34 uM l-1
same,MIC,Pichia kudriavzevii [7],5.36 uM l-1
same,MIC,Lichtheimia corymbifera [8],10.73 uM l-1
same,MIC,Pichia kudriavzevii [9],10.73 uM l-1
same,MIC,Trichosporon beigelii [10],2.68 uM l-1
same,MIC,Candida albicans [11],1.34 uM l-1
same,MIC,Pichia kudriavzevii [12],5.36 uM l-1
same,MIC,[13],0.67 uM l-1
same,MIC,Candida tropicalis [14],10.73 uM l-1
same,MIC,Nakaseomyces glabratus [15],1.34 uM l-1
same,MIC,Nakaseomyces glabratus [16],0.67 µM
same,MIC,[17],0.34 µM
same,MIC,Aspergillus fumigatus [18],2.68 uM l-1
same,MIC,Candida albicans [19],0.67 µM
same,MIC,Trichosporon beigelii [20],5.36 uM l-1
same,MIC,Candida parapsilosis [21],5.36 uM l-1
same,MIC,Clavispora lusitaniae [22],2.68 uM l-1
same,MIC,Aspergillus fumigatus [23],1.34 uM l-1
O=C1OC(CO)C=C1c1cccc(Cl)c1 (stereo unspecified),MIC,Candida albicans [1]; [25],250 µM
same,MIC,Lichtheimia corymbifera [2]; [26],125 µM
same,MIC,Candida parapsilosis [3]; [27],500 µM
same,MIC,Candida tropicalis [4]; [28],500 µM
same,MIC,Candida albicans [5]; [29],250 µM
same,MIC,Clavispora lusitaniae [6]; [30],250 µM
same,MIC,Pichia kudriavzevii [7]; [31],1000 µM
same,MIC,Lichtheimia corymbifera [8]; [32],500 µM
same,MIC,Pichia kudriavzevii [9]; [33],> 1000 µM
same,MIC,Trichosporon beigelii [10]; [34],250 µM
same,MIC,Candida albicans [11]; [35],62.5 µM
same,MIC,Pichia kudriavzevii [12]; [36],1000 µM
same,MIC,[13]; [37],15.6 µM
same,MIC,Candida tropicalis [14]; [38],> 1000 µM
same,MIC,Nakaseomyces glabratus [15]; [39],62.5 µM
same,MIC,Nakaseomyces glabratus [16]; [40],62.5 µM
same,MIC,[17]; [41],15.6 µM
same,MIC,Aspergillus fumigatus [18]; [42],125 µM
same,MIC,Candida albicans [19]; [43],31.2 µM
same,MIC,Trichosporon beigelii [20]; [44],1000 µM
same,MIC,Candida parapsilosis [21]; [45],1000 µM
same,MIC,Clavispora lusitaniae [22]; [46],1000 µM
same,MIC,Pichia kudriavzevii [24],> 1000 µM
same,MIC,Aspergillus fumigatus [23]; [47],31.2 µM
O=C1OC(COC(=O)c2ccc(Cl)cc2)C=C1c1ccc(Br)cc1 (stereo unspecified),MIC,Candida albicans [1]; [25],7.81 µM
same,MIC,Lichtheimia corymbifera [2]; [26],7.81 µM
same,MIC,Candida parapsilosis [3]; [27],7.81 µM
same,MIC,Candida tropicalis [4]; [28],7.81 µM
same,MIC,Candida albicans [5]; [29],3.91 µM
same,MIC,Clavispora lusitaniae [6]; [30],3.91 µM
same,MIC,Pichia kudriavzevii [7]; [31],7.81 µM
same,MIC,Lichtheimia corymbifera [8]; [32],15.6 µM
same,MIC,Pichia kudriavzevii [9]; [33],15.6 µM
same,MIC,Trichosporon beigelii [10]; [34],3.91 µM
same,MIC,Candida albicans [11]; [35],3.91 µM
same,MIC,Pichia kudriavzevii [12]; [36],7.81 µM
same,MIC,[13]; [37],3.91 µM
same,MIC,Candida tropicalis [14]; [38],15.6 µM
same,MIC,Nakaseomyces glabratus [15]; [39],1.95 µM
same,MIC,Nakaseomyces glabratus [16]; [40],1.95 µM
same,MIC,[17]; [41],1.95 µM
same,MIC,Aspergillus fumigatus [18]; [42],3.91 µM
same,MIC,Candida albicans [19]; [43],1.95 µM
same,MIC,Trichosporon beigelii [20]; [44],15.6 µM
same,MIC,Candida parapsilosis [21]; [45],15.6 µM
same,MIC,Clavispora lusitaniae [22]; [46],7.81 µM
same,MIC,Pichia kudriavzevii [24],15.6 µM
same,MIC,Aspergillus fumigatus [23]; [47],0.98 µM
